Assays:
[1] = test system: PNT2 cells; assay: Cell viability assay; assay type: cell-based, human; settings: 5 days, WST-8 (CCK-8)
In short: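 PNT2 cells were grown at 37 °C in 5% CO2 and treated with serial dilutions of the test compound. The general protocol gives a treatment span of 5–8 days. Viability was measured by CCK-8 (WST-8) absorbance at 450 nm, with 690 nm as reference. IC50 was calculated by curve fitting.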

[2] = biological target: T1, PRMT7 (Homo sapiens, UniProt Q9NVM4); assay: Western blot of PRMT7 protein level in 22Rv1 cells; assay type: cell-based; settings: indicated concentration, 24 h, WB
T1 sequence (Q9NVM4 1-692): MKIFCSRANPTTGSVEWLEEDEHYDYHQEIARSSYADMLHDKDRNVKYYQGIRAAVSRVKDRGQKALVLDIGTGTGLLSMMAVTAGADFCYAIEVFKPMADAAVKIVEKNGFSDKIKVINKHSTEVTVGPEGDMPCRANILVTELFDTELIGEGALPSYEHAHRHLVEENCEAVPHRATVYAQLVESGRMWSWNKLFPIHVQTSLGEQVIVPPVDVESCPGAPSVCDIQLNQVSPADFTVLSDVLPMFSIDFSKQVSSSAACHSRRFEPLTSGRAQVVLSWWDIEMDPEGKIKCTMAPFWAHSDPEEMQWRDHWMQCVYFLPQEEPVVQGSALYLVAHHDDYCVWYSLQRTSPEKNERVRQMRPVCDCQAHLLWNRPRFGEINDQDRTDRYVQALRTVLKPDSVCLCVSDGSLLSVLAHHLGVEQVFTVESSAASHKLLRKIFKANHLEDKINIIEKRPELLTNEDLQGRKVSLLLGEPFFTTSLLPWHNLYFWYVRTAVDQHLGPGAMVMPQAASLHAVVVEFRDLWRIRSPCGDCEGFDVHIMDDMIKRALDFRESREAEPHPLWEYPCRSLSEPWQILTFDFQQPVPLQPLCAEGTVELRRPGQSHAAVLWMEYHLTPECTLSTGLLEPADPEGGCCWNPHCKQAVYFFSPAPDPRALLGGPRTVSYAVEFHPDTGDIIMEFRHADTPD
In short: (§1)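 22Rv1 cells were treated with the test compound at the indicated concentrations for 24 h. Cells were lysed in RIPA containing protease inhibitor cocktail, and protein was resolved by SDS-PAGE and transferred to PVDF. Primary antibody was applied overnight at 4 °C, with β-actin as loading control. Blots are representative of two independent experiments.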

[3] = biological target: T2, EZH2 (Homo sapiens, UniProt Q15910); assay: Radioactive methyltransferase assay, EZH2; assay type: biochemical; settings: 10 μM compound
Target sequence in this assay (Q15910 whole entry): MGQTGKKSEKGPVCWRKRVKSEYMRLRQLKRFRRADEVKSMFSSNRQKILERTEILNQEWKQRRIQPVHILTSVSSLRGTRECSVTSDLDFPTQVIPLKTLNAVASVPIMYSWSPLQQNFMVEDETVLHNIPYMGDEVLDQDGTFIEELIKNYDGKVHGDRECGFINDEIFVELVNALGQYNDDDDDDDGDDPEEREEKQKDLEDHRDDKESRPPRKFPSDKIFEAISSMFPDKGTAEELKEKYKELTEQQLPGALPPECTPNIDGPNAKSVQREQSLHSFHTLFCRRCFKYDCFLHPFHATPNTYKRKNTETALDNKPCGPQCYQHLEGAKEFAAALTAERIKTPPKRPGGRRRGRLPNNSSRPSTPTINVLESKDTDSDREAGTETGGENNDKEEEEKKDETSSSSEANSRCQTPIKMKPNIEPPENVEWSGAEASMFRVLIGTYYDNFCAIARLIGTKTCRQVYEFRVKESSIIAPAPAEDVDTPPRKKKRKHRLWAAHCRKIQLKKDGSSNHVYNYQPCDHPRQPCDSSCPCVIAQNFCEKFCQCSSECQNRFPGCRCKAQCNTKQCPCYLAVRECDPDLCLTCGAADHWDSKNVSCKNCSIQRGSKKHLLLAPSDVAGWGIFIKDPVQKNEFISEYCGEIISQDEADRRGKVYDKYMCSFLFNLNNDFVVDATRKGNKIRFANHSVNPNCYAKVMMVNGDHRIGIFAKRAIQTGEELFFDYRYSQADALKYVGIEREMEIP
Target sequence in this assay (O75530 whole entry partner): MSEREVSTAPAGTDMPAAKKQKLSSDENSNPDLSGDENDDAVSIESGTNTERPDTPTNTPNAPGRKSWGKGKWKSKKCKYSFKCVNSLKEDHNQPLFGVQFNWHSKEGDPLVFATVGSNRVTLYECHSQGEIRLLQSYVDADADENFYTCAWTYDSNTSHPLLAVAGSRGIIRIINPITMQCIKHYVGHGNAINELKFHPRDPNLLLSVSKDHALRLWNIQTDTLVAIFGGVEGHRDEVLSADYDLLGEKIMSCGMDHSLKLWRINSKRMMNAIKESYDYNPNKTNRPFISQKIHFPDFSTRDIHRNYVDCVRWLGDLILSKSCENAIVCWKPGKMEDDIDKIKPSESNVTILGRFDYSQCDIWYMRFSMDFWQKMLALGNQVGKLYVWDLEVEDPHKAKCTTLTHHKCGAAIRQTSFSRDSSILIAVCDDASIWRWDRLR
Target sequence in this assay (Q15022 whole entry partner): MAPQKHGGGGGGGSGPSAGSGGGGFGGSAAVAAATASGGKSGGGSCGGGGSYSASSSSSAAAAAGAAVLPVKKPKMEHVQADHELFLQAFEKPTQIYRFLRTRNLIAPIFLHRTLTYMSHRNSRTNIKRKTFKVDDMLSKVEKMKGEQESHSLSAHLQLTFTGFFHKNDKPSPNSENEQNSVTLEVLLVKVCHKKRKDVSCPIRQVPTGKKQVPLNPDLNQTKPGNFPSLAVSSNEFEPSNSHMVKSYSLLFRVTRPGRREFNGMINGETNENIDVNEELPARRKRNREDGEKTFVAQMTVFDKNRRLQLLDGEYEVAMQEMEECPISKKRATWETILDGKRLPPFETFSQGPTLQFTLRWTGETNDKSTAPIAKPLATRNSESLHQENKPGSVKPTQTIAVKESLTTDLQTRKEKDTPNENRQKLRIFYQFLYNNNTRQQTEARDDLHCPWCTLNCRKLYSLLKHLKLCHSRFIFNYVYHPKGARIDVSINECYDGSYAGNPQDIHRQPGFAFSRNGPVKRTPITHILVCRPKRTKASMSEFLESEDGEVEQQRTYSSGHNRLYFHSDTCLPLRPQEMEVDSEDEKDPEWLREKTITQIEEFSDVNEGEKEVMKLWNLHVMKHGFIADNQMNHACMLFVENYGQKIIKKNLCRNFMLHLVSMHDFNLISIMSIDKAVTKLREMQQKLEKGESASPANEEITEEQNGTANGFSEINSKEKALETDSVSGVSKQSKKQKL
Target sequence in this assay (Q09028 whole entry partner): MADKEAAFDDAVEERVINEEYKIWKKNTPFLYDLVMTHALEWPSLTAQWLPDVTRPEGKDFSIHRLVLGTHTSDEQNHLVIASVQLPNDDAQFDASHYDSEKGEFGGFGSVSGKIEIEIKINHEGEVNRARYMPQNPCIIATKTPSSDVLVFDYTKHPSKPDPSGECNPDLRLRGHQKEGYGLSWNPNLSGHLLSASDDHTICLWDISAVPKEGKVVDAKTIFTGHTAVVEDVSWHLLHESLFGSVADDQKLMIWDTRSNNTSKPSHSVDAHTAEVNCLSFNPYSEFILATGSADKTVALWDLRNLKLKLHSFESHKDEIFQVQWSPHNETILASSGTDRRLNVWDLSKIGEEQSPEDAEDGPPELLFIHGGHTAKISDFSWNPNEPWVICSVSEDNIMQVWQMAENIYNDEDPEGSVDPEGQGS
Target sequence in this assay (Q6ZN18 whole entry partner): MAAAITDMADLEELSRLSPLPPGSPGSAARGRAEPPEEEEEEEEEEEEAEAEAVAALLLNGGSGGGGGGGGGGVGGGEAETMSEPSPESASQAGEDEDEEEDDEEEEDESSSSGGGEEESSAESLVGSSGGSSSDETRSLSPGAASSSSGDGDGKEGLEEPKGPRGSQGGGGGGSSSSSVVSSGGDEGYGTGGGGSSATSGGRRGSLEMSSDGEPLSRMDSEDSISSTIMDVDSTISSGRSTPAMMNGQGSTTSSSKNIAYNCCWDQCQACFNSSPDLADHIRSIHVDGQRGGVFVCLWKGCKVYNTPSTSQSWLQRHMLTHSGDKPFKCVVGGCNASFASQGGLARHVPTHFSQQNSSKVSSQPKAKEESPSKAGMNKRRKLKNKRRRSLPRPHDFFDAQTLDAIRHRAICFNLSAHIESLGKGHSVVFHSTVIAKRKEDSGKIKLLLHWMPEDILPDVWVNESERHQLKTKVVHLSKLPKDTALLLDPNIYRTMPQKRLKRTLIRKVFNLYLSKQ

[4] = test system: GLP mRNA; assay: RT-qPCR of GLP mRNA in H1299 cells; assay type: cell-based; settings: 3 μM, 24 h, normalized to DMSO
In short: (§2)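 H1299 cells were treated with DMSO or test compound at 3 μM for 24 h. Total RNA was extracted and reverse-transcribed to cDNA. qPCR used gene-specific primers for G9a and GLP, and a GAPDH primer set was included.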

[5] = test system: panel of 21 protein methyltransferases; assay: Selectivity panel, radioactive methyltransferase assays; assay type: biochemical; settings: 10 μM compound, duplicate
In short: (§3)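 The selectivity screen covered 21 protein methyltransferases in radioisotope-based MT HotSpot methyltransferase assays run by a contract laboratory. Test compound was at 10 μM. Each assay was run in duplicate and reported as mean ± SD of the two replicates.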

[6] = Mouse PK study, single IP administration; assay type: in vivo; settings: C57BL/6 mice
[7] = biological target: T2, EZH2; assay: Western blot of EZH2 protein level in 22Rv1 cells; assay type: cell-based; settings: indicated concentration, 24 h, WB
Target sequence in this assay (Q15910 whole entry): as the sequence (Q15910 whole entry) above

[8] = test system: G9a mRNA; assay: RT-qPCR of G9a mRNA in H1299 cells; assay type: cell-based; settings: 3 μM, 24 h, normalized to DMSO
In short: as §2

[9] = test system: 22Rv1 cells; assay: Clonogenicity assay in 22Rv1 cells; assay type: cell-based; settings: 8 days treatment, crystal violet
In short: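 22Rv1 cells were seeded at 50,000 per well in 6-well plates. They were treated continuously with the test compound at the indicated concentrations for 8 days, then stained with 0.5% crystal violet. Three independent biological experiments were run.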

[10] = biological target: T1, PRMT7; assay: Radioactive methyltransferase assay, PRMT7; assay type: biochemical; settings: 10 μM compound
In short: as §3

[11] = biological target: T3, SET7/9 (Homo sapiens, UniProt Q8WTS6); assay: Western blot of SET7/9 protein level in 22Rv1 cells; assay type: cell-based; settings: indicated concentration, 24 h, WB
T3 sequence (Q8WTS6 1-366): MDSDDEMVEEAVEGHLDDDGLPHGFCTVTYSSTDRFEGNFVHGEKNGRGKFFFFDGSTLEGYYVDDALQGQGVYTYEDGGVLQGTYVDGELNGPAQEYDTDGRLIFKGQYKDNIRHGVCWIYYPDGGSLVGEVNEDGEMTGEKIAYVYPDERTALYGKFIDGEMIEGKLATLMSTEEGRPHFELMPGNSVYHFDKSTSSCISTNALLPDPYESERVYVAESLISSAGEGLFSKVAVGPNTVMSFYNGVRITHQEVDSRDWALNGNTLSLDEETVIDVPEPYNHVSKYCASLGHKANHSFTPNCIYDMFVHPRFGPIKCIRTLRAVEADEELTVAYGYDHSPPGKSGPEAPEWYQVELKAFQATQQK
In short: as §1

SMILES: COc1cc2c(NC3CCN(CCCC(=O)NCCCCCCCCCCCC(=O)N[C@H](C(=O)N4C[C@H](O)C[C@H]4C(=O)NCc4ccc(-c5scnc5C)cc4)C(C)(C)C)CC3)nc(N3CCC(F)(F)CC3)nc2cc1OCCCN1CCCC1 [Compound 10, (2S,4R)-1-((S)-2-(12-(4-(4-((2-(4,4-difluoropiperidin-1-yl)-6-methoxy-7-(3-(pyrrolidin-1-yl)propoxy)quinazolin-4-yl)amino)piperidin-1-yl)butanamido)dodecanamido)-3,3-dimethylbutanoyl)-4-hydroxy-N-(4-(4-methylthiazol-5-yl)benzyl)pyrrolidine-2-carboxamide]
- cell viability of normal prostate cells [1]: does not affect the cell viability
- PRMT7 degradation [2]: cannot induce the degradation
- inhibition of EZH2 [3]: moderately inhibited
- mRNA levels of GLP [4]: did not significantly alter
- inhibition of panel methyltransferases [5]: ≤ 50%
- Cmax ([6]; IP, 50 mg/kg, plasma, HCl salt form): 27 ± 0.6 µM
- plasma exposure levels maintained up to 8 h ([6]; IP, 50 mg/kg, up to 8 h): > 5 µM
- clinical signs in the PK study ([6]; single IP 50 mg/kg): no clinical signs were observed
- tolerability in the PK study ([6]; single IP 50 mg/kg): well tolerated
- EZH2 degradation [7]: cannot induce the degradation
- mRNA levels of G9a [8]: did not significantly alter
- inhibition of 22Rv1 cell colony formation [9]: able to inhibit
- inhibition of PRMT7 [10]: moderately inhibited
- SET7/9 degradation [11]: cannot induce the degradation

Source: PMC10925177 (bioRxiv, 2024)
